# Bioassay records (PubChem BioAssay)
# In the library only some 1.7% were active in any assay of this set; here they are far more common.
# SUMO1-SIM PPI = modulators of SUMO1 protein-protein interactions, primary screen, biochemical, uHTS | SUMO1 binding to a labelled peptide, TR-FRET, 1 h | inhibition, % at 20 µM | 360,000 compounds, 0.33% hits | AID 602429, 2012; in the data active means inhibition above about 37%
# Target sequence (P63165 whole entry, looked up): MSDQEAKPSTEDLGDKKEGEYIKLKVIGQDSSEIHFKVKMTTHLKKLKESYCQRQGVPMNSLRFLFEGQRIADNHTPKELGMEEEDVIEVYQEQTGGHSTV
# STEP block = STEP phosphatase inhibitors, primary screen, biochemical, fluorescence intensity, uHTS. AID 588621, 2011. inhibition, % at 20 µM. 360,000 compounds, 0.25% hits. Tyrosine-protein phosphatase non-receptor type 5 (Homo sapiens), P54829. recombinant STEP, OMFP fluorogenic substrate;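 active means inhibition at 20 µM, scaled per plate between control wells, above about 37%, limit read from the data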
#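 System: isolated STEP enzyme; schedule: 20 min enzyme reaction at room temperature, protected from light; medium: Bis-Tris buffer pH 6.0, 2.5 mM DTT, 0.005% Tween 20; signal: fluorescence, 480/540 nm; dosing: single compound dose of 20 µM, 1% DMSO final; also added: OMFP substrate, 25 µM final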
# LMPTP block = LMPTP phosphatase inhibitors, primary screen, biochemical, fluorescence intensity, uHTS | Low molecular weight phosphotyrosine protein phosphatase (Homo sapiens), P24666 | recombinant LMPTP-A, OMFP fluorogenic substrate | inhibition, % at 20 µM | 360,000 compounds, 0.22% hits | AID 651560, 2012;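 active means compounds that cut the enzyme signal by at least half of the control window in the single-dose screen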
# Target sequence (P24666 whole entry, looked up): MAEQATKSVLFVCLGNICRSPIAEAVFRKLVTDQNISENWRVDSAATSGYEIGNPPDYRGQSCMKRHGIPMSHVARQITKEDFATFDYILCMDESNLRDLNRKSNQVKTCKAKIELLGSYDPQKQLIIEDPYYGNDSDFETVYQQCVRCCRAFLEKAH
#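 Assay system: LMPTP-A, protein tyrosine phosphatase of low molecular weight / Medium: pH 6.0 Bis-Tris buffer with DTT and Triton X-100 / Schedule: 50 min enzyme reaction at room temperature, protected from light / Measured by: endpoint fluorescence intensity from OMFP dephosphorylation / Read-out basis: % inhibition relative to no-enzyme and uninhibited control wells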
# Scp-1 inhibitor = Scp-1 phosphatase inhibitors, primary screen, biochemical, colorimetric, uHTS; Carboxy-terminal domain RNA polymerase II polypeptide A small phosphatase 1 (Homo …; Recombinant Scp1, phosphopeptide, malachite green phosphate absorbance; inhibition, % at 20 µM; 340,000 compounds, 0.88% hits; AID 493091, 2011;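 active means inhibition above about 50% at 20 µM, limit read from the data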
# Target sequence (Q9GZU7 76-261 limits assumed): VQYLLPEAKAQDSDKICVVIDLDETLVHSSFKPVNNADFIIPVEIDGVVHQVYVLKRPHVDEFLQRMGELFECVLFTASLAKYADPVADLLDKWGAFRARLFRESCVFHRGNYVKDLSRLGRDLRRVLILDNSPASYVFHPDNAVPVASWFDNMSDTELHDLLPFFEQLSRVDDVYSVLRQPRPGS
#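 Test system: SCP-1 phosphatase catalytic domain, residues 76-261; measured by: colorimetric phosphate reagent with accelerator and stabiliser, absorbance at 630 nm; timing: enzyme reaction 45 min at room temperature, colour 5 min, stabilisation 30 min; also added: Phosphorylated 17-residue peptide substrate; compound dosing: one concentration, 20 µM, with 1.0% DMSO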
# CASP6 VEID inh = human caspase-6 inhibitors, primary screen, biochemical, VEID-R110 fluorescence, single point, set 2; P55212; purified caspase-6, Z-VEID-R110 cleavage fluorescence; inhibition, % at 12.5 µM; 350,000 compounds, 0.53% hits; AID 686996, 2013;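 active means mean inhibition across replicates at least about 35%, with every replicate also reaching that limit, limit read from the data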
# DNMT1 block = human DNMT1 methyltransferase inhibitors, primary screen, biochemical, molecular beacon, fluorescence, HinP1I cleavage, uHTS. DNA (cytosine-5)-methyltransferase 1 (Homo sapiens), P26358. inhibition (reported as % activation of signal), % at 10 µM. 360,000 compounds, 0.83% hits. AID 588458, 2011; in the data active means inhibition above about 50%
# A number is an active result; – = inactive; · = no result given; + = active, no number; ! = a repeat was not active.
SMILES,SUMO1-SIM PPI,STEP block,LMPTP block,Scp-1 inhibitor,CASP6 VEID inh,DNMT1 block
O=C(Nc1ccc(S(=O)(=O)Nc2nccs2)cc1)c1cc(-c2ccccc2Cl)nc2ccccc12,–,–,–,–,·,–
O=C(O)CCC(=O)N1CCc2cc(S(=O)(=O)NC3CCCC3)ccc21,–,–,–,–,·,–
N=c1c(C(=O)NCc2ccccc2)cc2c(=O)n3ccccc3nc2n1Cc1ccco1,–,–,–,–,–,–
COc1ccccc1CNc1nc(Nc2ccccc2-n2cccn2)c2sccc2n1,–,–,–,·,43,–
CC(C)CCNC(=O)c1ccc(CS(=O)(=O)Cc2ccccc2F)o1,–,–,–,–,–,–
COc1ccc(CCNC(=O)/C=C/c2cc(OC)c(OC)c(OC)c2)cc1OC,–,–,–,–,–,–
CC(=O)Oc1ccc2c(c1)Oc1cc(OC(C)=O)ccc1C21OC(=O)c2ccccc21,–,–,–,–,·,+
COCCN=c1scc(-c2ccco2)n1/N=C/c1ccc(O)c(O)c1O,–,–,73.5,88.5,–,69.8
COc1ccc(OCC(=O)N/N=C/c2cccn2-c2cccc(C(=O)O)c2)cc1,–,–,–,–,–,52.8
CC(=O)N1[C@H](CO)[C@@H](c2ccccc2)[C@@H]1CN(CC1CCC1)C(=O)CN(C)C,·,·,·,·,–,·
CCN(C(=O)CSc1nnc(Nc2ccc(OC)cc2)s1)C1CCS(=O)(=O)C1 (stereo unspecified),48.6,–,–,–,–,–
COc1ccc(S(=O)(=O)Nc2cccc3ccc(O)cc23)cc1,–,–,–,–,–,–
CC1CCCN(CC(O)COC(c2ccccc2)c2ccccc2)C1 (stereo unspecified),–,–,–,–,38.1,–
O=C(CCN1C(=O)/C(=C\C=C\c2ccccc2)SC1=S)Nc1ccc(C(=O)O)cc1,–,86.7,82.9,87.9,49.0,–
COc1ccc(Cl)cc1NC(=O)c1ccc2c(SCC(=O)O)c3c(nc2c1)CCCC3,–,–,–,–,37,–
N=c1c(C(=O)NCc2ccco2)cc2c(=O)n3ccccc3nc2n1Cc1ccc(Cl)cc1,–,–,51.8,–,·,–
Cc1ccc(C)c(N2N=C(C(=O)OCc3nnc(-c4ccccc4Br)o3)CCC2=O)c1,–,–,–,·,61.4,–
Cc1cc(C)c(C)c(S(=O)(=O)N2CCN(c3ccccn3)CC2)c1C,–,–,–,–,–,–
O=C(Nc1ccc(F)c(Cl)c1)c1cc(C2CCCN(S(=O)(=O)c3cccc4cccnc34)C2)on1 (stereo unspecified),–,–,–,·,36,–
CCOC(=O)CSc1nc(-c2ccc(OC)cc2)ns1,–,–,–,–,·,–
C[C@@H]1CN([C@H](C)CO)C(=O)c2cc(NS(=O)(=O)c3cn(C)cn3)ccc2O[C@@H](C)CCCCO[C@@H]1CN(C)C(=O)CCCN(C)C,·,·,·,·,36,·
O=C(Nc1ccccc1)C1CCN(S(=O)(=O)c2ccc3c(c2)OCCO3)CC1,–,–,–,–,36,–
COc1ccc(S(=O)(=O)N2CCN(Cc3ccc4c(c3)OCO4)CC2)c2ccccc12,–,–,–,–,–,–
CC1(C)O[C@@H]2C[C@H]3[C@@H]4CCC5=CC(=O)CC[C@]5(C)[C@@]4(F)[C@@H](O)C[C@]3(C)[C@]2(C(=O)CCl)O1,–,–,–,–,·,–
COc1ccc(CNC(=O)C2CCN(S(=O)(=O)c3ccc4nc5c(c(C(=O)O)c4c3)CC(C)CC5)CC2)cc1 (stereo unspecified),–,–,–,–,36,–
SMILES,SUMO1-SIM PPI,STEP block,LMPTP block,Scp-1 inhibitor,CASP6 VEID inh,DNMT1 block
COc1ccc(NC(=S)Nc2ccc3nsnc3c2)cc1,58,–,–,–,·,64
COc1ccc(NC(=O)c2ccc3c(SCC(=O)O)c4c(nc3c2)CCCC4)cc1Cl,·,·,·,·,–,·
O=C(Nc1ccccc1)C1CCCN1C(=O)Nc1ccccc1[N+](=O)[O-] (stereo unspecified),–,–,–,–,–,–
COc1cccc(CN2CCc3[nH]c(=S)[nH]c(=O)c3C2)c1,–,–,–,–,41,–
COC(=O)c1cccc(Nc2nc(-c3ccncc3)nc3ccccc23)c1,61,–,–,–,–,–
C[C@H]1CN([C@@H](C)CO)C(=O)Cc2cc(NC(=O)Cc3ccccc3)ccc2O[C@@H]1CN(C)C(=O)Nc1ccccc1,·,·,·,·,–,·
CC(C)N1CCN(Cc2ccc(Oc3ncccn3)cc2)CC1CCO (stereo unspecified),–,–,–,–,–,–
O=C(C[C@H]1CC[C@@H]2[C@H](COC[C@@H](O)CN2CC2CCCCC2)O1)NCC1CC1,·,·,·,·,–,·
CCCNC(=O)C1CCN(S(=O)(=O)c2ccc3nc4c(c(C(=O)O)c3c2)CCCCC4)CC1,–,–,–,–,–,–
O=C(NNC(=O)c1ccc(NC(=O)c2ccccc2)cc1)c1ccc(F)cc1,–,–,–,–,–,–
Cc1cc(C)c(S(=O)(=O)/N=C2/C=C(SCC(=O)O)C(=O)c3ccccc32)cc1C,84,–,–,–,·,–
Cc1cccn2cc(-c3cccc(S(=O)(=O)N4CCOCC4)c3)nc12,–,–,–,–,–,–
CCOC(=O)[C@@H]1[C@H]2COc3cc(OC)ccc3[C@@H]2N2C(=O)N(c3ccc(OC)cc3)C(=O)[C@@]12C,–,–,–,–,–,–
COc1ccccc1-c1c(C#N)c(N)nc2c1CCc1ccccc1-2,36.3,–,–,–,·,–
Cn1c(CNC(=O)C2CCC(=O)N(CCc3cccc(F)c3)C2)nc2ccccc21 (stereo unspecified),–,–,–,–,–,–
COc1cc2c3c(cccc3c1)C(=O)N(CCN1CCCC1)C2=O,–,–,–,·,–,73
N=c1c(C(=O)NCc2ccc3c(c2)OCO3)cc2c(=O)n3ccccc3nc2n1Cc1cccnc1,–,–,65.2,–,·,–
CCC(=O)Nc1ccc(C(=O)COC(=O)c2nc3nccc(C)n3n2)cc1,–,–,–,72,69,109
COc1cc(N=c2ssnc2Cl)c(OC)cc1Cl,–,–,48.2!,–,–,–
O=C(CCCn1c(SCC(=O)NC2CCCCC2)nc2ccccc2c1=O)NCC1CCCO1 (stereo unspecified),–,–,–,–,·,–
CC(Sc1n[nH]c(=O)[nH]c1=O)C(=O)OCc1ccccc1 (stereo unspecified),–,–,–,–,·,–
Cc1ccc(CNC(=O)Cc2ccc(NC3=NC4CS(=O)(=O)CC4S3)cc2)cc1 (stereo unspecified),–,–,–,–,–,–
CN(C)/C=C1/C=C(C=O)OC1=O,–,–,–,–,45,–
